# Test results reported in publication PMC10230191 (RSC Advances, 2023).
# Experiments:
# [1] = test system: HBV; test: Anti-HBV assay in HBV-producing HepG2 2.2.15 cells; assay type: cell-based, hepatitis B virus; details: for EC50: Hepatitis B virus, HepG2 2.2.15, 336 h, read-out: EC50 (nM) against HBV
# Procedure, shortened: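 […] cells seeded at 4 × 10^3 per well with a range of test-compound concentrations; medium and compound renewed on days 3 and 7. On day 14, total cellular DNA was extracted and HBV genomes quantified by real-time PCR (95 °C 10 min; 50 cycles of 95 °C 10 s, 60 °C 1 min). Copies were derived from CT against 10-fold HBV plasmid dilutions, compared with no-compound controls, and EC50 was obtained by linear forecast.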
# [2] = Cytotoxicity in HepG2.2.15 cells; assay type: cell-based; details: human
# Procedure, shortened: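 Cells plated at 2 × 10^3 per well, exposed continuously to test compound for 14 days; viable cells counted by CCK-8 relative to no-compound controls to give CC50.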
EC50 [1],Compound,"times lower anti-HBV activity compared to compound (E)-6 ([1]; HepG2 2.2.15 cells, relative to (E)-6)",CC50 at 14 days [2]
585 ± 358 nM,"N#C[C@]1(CO)/C(=C/F)[C@@H](n2cnc3c(=O)[nH]c(N)nc32)C[C@@H]1O [(Z)-6, (1S,3S,5S,Z)-3-(2-Amino-6-oxo-1,6-dihydro-9H-purin-9-yl)-2-(fluoromethylene)-5-hydroxy-1-(hydroxymethyl)cyclopentane-1-carbonitrile]",~500 times,> 100000 nM
2.3 ± 0.6 nM,"C=C1[C@H](CO)[C@@H](O)C[C@@H]1n1cnc2c(=O)[nH]c(N)nc21 [Compound 1, entecavir, reference compound]",,63000 nM
0.3 ± 0.1 nM,"N#C[C@]1(CO)O[C@@H](n2cnc3c(=O)[nH]c(N)nc32)C[C@@H]1O [Compound 2, 4′-cyano-deoxyguanosine, reference compound]",,3000 ± 200 nM
1.2 ± 0.7 nM,"N#C[C@]1(CO)/C(=C\F)[C@@H](n2cnc3c(=O)[nH]c(N)nc32)C[C@@H]1O [Compound (E)-6, (1S,3S,5S,E)-3-(2-Amino-6-oxo-1,6-dihydro-9H-purin-9-yl)-2-(fluoromethylene)-5-hydroxy-1-(hydroxymethyl)cyclopentane-1-carbonitrile]",,93000 nM
